{"data": "Published values from different studies", "RAF1": "RAF proto-oncogene serine/threonine-protein kinase (RAF1, Homo sapiens, UniProt P04049)", "RAF1 Y340D/Y341D": "RAF proto-oncogene serine/threonine-protein kinase (RAF1, Homo sapiens, UniProt P04049, Y340D/Y341D)", "note": "Lines come from different studies, so protocols differ."}
{"Structure (SMILES)": "COc1cc2c(N3CCN(C(=O)Nc4ccc(OC(C)C)cc4)CC3)ncnc2cc1OCCCN1CCCCC1", "target": "RAF1", "read-out": "cell-free assay", "concentration": "0.5 µM", "endpoint": "remaining signal", "value": "96.7%"}
{"Structure (SMILES)": "CCS(=O)(=O)c1cc2cc(C[C@](O)(CC(C)(C)c3ccc(F)cc3C(N)=O)C(F)(F)F)[nH]c2cn1", "target": "RAF1", "read-out": "cell-free assay", "technique": "competition with immobilised ligand", "concentration": "1 µM", "endpoint": "remaining binding", "value": "83%"}
{"Structure (SMILES)": "Cc1ccc(Nc2nccc(N(C)c3ccc4c(C)n(C)nc4c3)n2)cc1S(N)(=O)=O", "target": "RAF1", "read-out": "enzyme activity", "action": "inhibitor", "concentration": "10 µM", "endpoint": "inhibition", "value": "96%"}
{"Structure (SMILES)": "CNCc1ccc(-c2cc(-c3nc(-c4ccc(S(=O)(=O)C(C)C)cc4)cnc3N)on2)cc1", "target": "RAF1", "read-out": "enzyme activity", "action": "inhibitor", "concentration": "0.4 µM", "endpoint": "inhibition", "value": "0%"}
{"Structure (SMILES)": "O=C1Nc2ccc(Cl)cc2C1=Cc1cc(Cl)c(O)c(Cl)c1", "target": "RAF1", "read-out": "cell-free assay", "concentration": "0.5 µM", "endpoint": "remaining signal", "value": "6.93%"}
{"Structure (SMILES)": "O=C(CSc1nc2nccnc2c(=O)n1CCc1ccccc1)Nc1nccs1", "target": "RAF1 Y340D/Y341D", "read-out": "enzyme activity", "action": "inhibitor", "concentration": "10 µM", "endpoint": "inhibition", "value": "3%"}
{"Structure (SMILES)": "CNC(=O)c1cc2c(Oc3ccc(NC(=O)C4(C(=O)Nc5ccc(F)cc5)CC4)cc3)ccnc2cc1OC", "target": "RAF1", "read-out": "enzyme activity", "action": "inhibitor", "technique": "radiometric", "concentration": "1 µM", "endpoint": "inhibition", "value": "83%"}
{"Structure (SMILES)": "N#Cc1ccc(Nc2ccc3[nH]c(=O)[nH]c3c2)c(Cl)c1", "target": "RAF1", "read-out": "cell-free assay", "technique": "competition with immobilised ligand", "concentration": "1 µM", "endpoint": "remaining binding", "value": "68%"}
{"Structure (SMILES)": "COc1cc(-c2cc(-c3ccc(N4CCNCC4)cc3)cnc2N)cc(OC)c1OC", "target": "RAF1", "read-out": "enzyme activity", "action": "inhibitor", "concentration": "1 µM", "endpoint": "inhibition", "value": "2%"}
{"Structure (SMILES)": "CNc1cccc2cc(C(=O)Nc3ccc(C(=O)O)cc3)c(=O)[nH]c12", "target": "RAF1", "read-out": "enzyme activity", "action": "inhibitor", "concentration": "10 µM", "endpoint": "inhibition", "value": "6.9%"}
{"Structure (SMILES)": "CN1CC(Oc2cnc(C#N)cc2-c2ccn3nc(NC(=O)C4CC4)cc3c2)C1", "target": "RAF1", "read-out": "enzyme activity", "action": "inhibitor", "concentration": "1 µM", "endpoint": "inhibition", "value": "2%"}
{"Structure (SMILES)": "CSc1nc(C)c(-c2ccnc(Nc3ccc(N4CCOCC4)cc3)c2)[nH]1", "target": "RAF1", "read-out": "enzyme activity", "action": "inhibitor", "concentration": "10 µM", "endpoint": "inhibition", "value": "64.1%"}
{"Structure (SMILES)": "CN(C)C1CCN(CC#Cc2nn(C3CCCC3)c3nc(NCc4ccccc4)ncc23)C1 (stereo not drawn)", "target": "RAF1 Y340D/Y341D", "read-out": "enzyme activity", "action": "inhibitor", "technique": "FRET", "concentration": "1 µM", "endpoint": "inhibition", "value": "-4%"}
{"Structure (SMILES)": "CCN(CC)CCNC(=O)c1c(C)[nH]c(/C=C2\\C(=O)Nc3ccc(F)cc32)c1C", "target": "RAF1", "read-out": "enzyme activity", "action": "inhibitor", "concentration": "0.1 µM", "endpoint": "remaining activity", "value": "95%"}
{"Structure (SMILES)": "CCN(CC)CCNC(=O)c1c(C)[nH]c(/C=C2\\C(=O)Nc3ccc(F)cc32)c1C", "target": "RAF1", "read-out": "cell-free assay", "concentration": "0.5 µM", "endpoint": "remaining signal", "value": "110%"}
{"Structure (SMILES)": "c1nc2c(Nc3ccc4c(c3)OCCO4)nc(Nc3ccc4c(c3)OCCO4)nc2[nH]1", "target": "RAF1", "read-out": "enzyme activity", "action": "inhibitor", "concentration": "10 µM", "endpoint": "activity vs control", "value": "95%"}
{"Structure (SMILES)": "C=CC(=O)Nc1cc(Nc2nccc(Nc3cc(Cl)c(F)cc3C(C)(C)O)n2)c(OC)cc1N1CC[C@@H](N(C)C)C1", "target": "RAF1", "read-out": "enzyme activity", "action": "inhibitor", "concentration": "1 µM", "endpoint": "inhibition", "value": "10%"}
{"Structure (SMILES)": "C[C@@H]1CN(c2cc(-c3nn(C)c4ccc(OC5(C)CC5)cc34)ncn2)C[C@H](C)O1", "target": "RAF1", "read-out": "cell-free assay", "technique": "competition with immobilised ligand", "concentration": "1 µM", "endpoint": "remaining binding", "value": "100%"}
{"Structure (SMILES)": "COc1cc(Cl)c(C(=O)N[C@@H](CN[C@H]2CC[C@@H](N)CC2)Cc2ccc(C#N)cc2)cc1-c1ccc(CN[C@H](C)c2ccc(C)cc2)o1", "target": "RAF1", "read-out": "enzyme activity", "action": "inhibitor", "concentration": "1 µM", "endpoint": "remaining activity", "value": "97%"}
{"Structure (SMILES)": "CC(C)(C)c1nc(-c2cccc(NS(=O)(=O)c3c(F)cccc3F)c2F)c(-c2ccnc(N)n2)s1", "target": "RAF1 Y340D/Y341D", "read-out": "enzyme activity", "action": "inhibitor", "technique": "radiometric", "concentration": "1 µM", "endpoint": "remaining activity", "value": "1%"}
{"Structure (SMILES)": "O=C(O)[C@@H]1[C@@H](Cn2nnc3ccccc3c2=O)CC[C@H]1C(=O)c1ccc(OCCC2CCOCC2)cc1", "target": "RAF1", "read-out": "cell-free assay", "technique": "competition with immobilised ligand", "concentration": "1 µM", "endpoint": "remaining binding", "value": "100%"}
{"Structure (SMILES)": "Cc1[nH]c(/C=C2\\C(=O)Nc3ccc(F)cc32)c(C)c1C(=O)N[C@H]1CCN(C(=O)N(C)C)C1", "target": "RAF1", "read-out": "enzyme activity", "action": "inhibitor", "concentration": "0.1 µM", "endpoint": "remaining activity", "value": "118%"}
{"Structure (SMILES)": "c1ccc(N2CCN(Cc3nc4ccccc4[nH]3)CC2)nc1", "target": "RAF1", "read-out": "binding", "technique": "competition with immobilised ligand", "concentration": "1 µM", "endpoint": "remaining binding", "value": "100%"}
{"Structure (SMILES)": "Cc1ccc(NC(=O)c2ccc(C)c(C(F)(F)F)c2)cc1C#Cc1nn(C2CCC(O)CC2)c2ncnc(N)c12 (stereo not drawn)", "target": "RAF1", "read-out": "cell-free assay", "concentration": "10 µM", "endpoint": "remaining signal", "value": "24%"}
{"Structure (SMILES)": "CN(C)C(=O)Cn1cc(-c2nc(C3(c4ccc(-c5cnc(N)nc5)cc4)CC3)no2)cn1", "target": "RAF1", "read-out": "cell-free assay", "technique": "competition with immobilised ligand", "concentration": "1 µM", "endpoint": "remaining binding", "value": "100%"}
{"Structure (SMILES)": "O=C(Nc1cnn(-c2csc(C(=O)NC3COC3)c2)c1)Nc1c(F)cccc1Cl", "target": "RAF1", "read-out": "enzyme activity", "action": "inhibitor", "concentration": "5 µM", "endpoint": "remaining activity", "value": "92.5%"}
{"Structure (SMILES)": "O=C(O)c1cc(-c2ccc(C3CCNCC3)cc2)c2ccc(-c3ccc(C(F)(F)F)cc3)cc2c1", "target": "RAF1", "read-out": "cell-free assay", "technique": "competition with immobilised ligand", "concentration": "1 µM", "endpoint": "remaining binding", "value": "70%"}
{"Structure (SMILES)": "Nc1ncnc2occ(-c3ccc(NC(=O)Nc4cc(C(F)(F)F)ccc4F)cc3)c12", "target": "RAF1", "read-out": "cell-free assay", "action": "inhibitor", "concentration": "20 µM", "endpoint": "remaining signal", "value": "0%"}
{"Structure (SMILES)": "CS(=O)(=O)c1cc(C2(NC(=O)c3cncc4c3cnn4-c3ccc(F)cc3)CC2)ccn1", "target": "RAF1", "read-out": "cell-free assay", "technique": "competition with immobilised ligand", "concentration": "1 µM", "endpoint": "remaining binding", "value": "100%"}
{"Structure (SMILES)": "COc1cc2ncnc(Nc3ccc(Oc4ccccc4)c(C)c3C)c2cc1OC", "target": "RAF1 Y340D/Y341D", "read-out": "enzyme activity", "action": "inhibitor", "concentration": "1 µM", "endpoint": "inhibition", "value": "-6%"}
